{"source": "paper PMC9285861", "about": "(Biomacromolecules, 2019)", "key": {"[1]": {"tested_on": "human immune cell lines (T cells, B cells, or THP-1 cells)", "test": "LSPR immunoassay of cytokine secretion, immune cell lines", "assay_type": "cell-based", "settings": "for effect of plasma proteins on immune responses (cytokine secretion): 37 °C, human plasma versus RPMI-1640 medium, all three types of immune cells", "outline": "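Jurkat T (RPMI-1640, 200 μg/mL […], 10% FBS), EBV-transformed B lymphoblasts and THP-1 (50 μM mercaptoethanol) cells at 1 × 10^6 cells/mL in human plasma proteins or RPMI-1640 took test peptide oligomers or fibrils, 5, 10, 15 μM final, 2 h at 4 and 37 °C. TNF and IL-6 in medium measured on antibody–gold nanorod LSPR chips via calibration curves; triplicate.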"}, "granulocytes": {"tested_on": "granulocytes", "test": "Blood cell association of ThT-labeled Aβ by flow cytometry, granulocytes", "assay_type": "cell-based, human", "settings": "1 h", "outline": "(§1)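 Heparinised whole blood, or blood washed five times in PBS (950g, 10 min) and resuspended in serum-free RPMI 1640, given ThT-labeled test peptide oligomers or fibrils at 5, 10, 15 μM, 1 h at 4 and 37 °C, triplicate. RBCs lysed; antibody staining 1 h on ice; 1% formaldehyde fixation; flow cytometry with populations gated by CD3, CD14, CD56, CD19, Lin1/HLA-DR, SSC-A.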"}, "dendritic cells (DCs)": {"tested_on": "dendritic cells (DCs)", "test": "Blood cell association of ThT-labeled Aβ by flow cytometry, dendritic cells", "assay_type": "cell-based, human", "settings": "1 h", "outline": "as §1"}, "Thioflavin T": {"test": "Thioflavin T", "assay_type": "physicochemical", "settings": "50 μM Aβ, 100 μM ThT, 37 °C, without plasma proteins, Ex/Em 440/485 nm, triplicate"}, "[2]": {"tested_on": "SH-SY5Y neuroblastoma cells", "settings": "20 μM Aβ, 15 h, triplicate, ± SD"}, "NK cells": {"tested_on": "NK cells", "test": "Blood cell association of ThT-labeled Aβ by flow cytometry, NK cells", "assay_type": "cell-based, human", "settings": "especially with plasma proteins, 1 h", "outline": "as §1"}, "Reverse phase HPLC": {"test": "Reverse phase HPLC", "assay_type": "physicochemical", "settings": "Figure S2"}, "SH-SY5Y neuronal cells": {"tested_on": "SH-SY5Y neuronal cells", "settings": "20 μM Aβ, 2 h"}, "monocytes": {"tested_on": "monocytes", "test": "Blood cell association of ThT-labeled Aβ by flow cytometry, monocytes", "assay_type": "cell-based, human", "settings": "1 h, triplicate", "outline": "as §1"}, "[3]": {"tested_on": "Human monocytic THP-1 cells", "test": "LSPR immunoassay of cytokine secretion, THP-1 cells", "assay_type": "cell-based", "settings": "37 °C, 2 h incubation, 5, 10, 15 μM, LSPR read-out"}, "B cells": {"tested_on": "B cells", "test": "Blood cell association of ThT-labeled Aβ by flow cytometry, B cells", "assay_type": "cell-based, human", "settings": "1 h", "outline": "as §1"}, "T cells": {"tested_on": "T cells", "test": "Blood cell association of ThT-labeled Aβ by flow cytometry, T cells", "assay_type": "cell-based, human", "settings": "1 h", "outline": "as §1"}, "[4]": {"settings": "5 μM, with plasma proteins, triplicate ± SD"}, "[5]": {"settings": "5 μM, without plasma proteins, triplicate ± SD"}, "[6]": {"settings": "10 μM, with plasma proteins, triplicate ± SD"}, "[7]": {"settings": "10 μM, without plasma proteins, triplicate ± SD"}, "[8]": {"settings": "15 μM, with plasma proteins, triplicate ± SD"}, "[9]": {"settings": "15 μM, without plasma proteins, triplicate ± SD"}}, "note": "Read-outs that look alike come from different tables or passages of the source.", "data": [{"substance": "AIAEGDSHVLKEGAY-MEIFDVQGHVFGGKIFRVVDLGSHNVA [AβO]", "values": [{"measurement": "effect of plasma proteins on immune responses (cytokine secretion)", "setting": "[1]", "value": "mostly promoted"}, {"measurement": "expression of cytokines IL-6 and TNF by immune cells", "setting": "[1]; 2 h incubation, LSPR sensor", "value": "significant expression"}, {"measurement": "association with granulocytes", "setting": "granulocytes; with and without plasma proteins (no considerable difference)", "value": "80–90%"}, {"measurement": "association with DCs", "setting": "dendritic cells (DCs); in the absence of plasma proteins, range over 5-15 μM", "value": "78–85%"}, {"measurement": "association with DCs", "setting": "dendritic cells (DCs); whole blood cells (with plasma proteins), range over 5-15 μM", "value": "69–93%"}, {"measurement": "time to saturation phase of ThT fibrillization kinetics", "setting": "Thioflavin T", "value": "~ 60 h"}, {"measurement": "cytotoxicity (PI-positive cells)", "setting": "[2]; with plasma proteins", "value": "30 ± 2", "unit": "%"}, {"measurement": "cytotoxicity (PI-positive cells)", "setting": "[2]; without plasma proteins", "value": "39 ± 2.6", "unit": "%"}, {"measurement": "association with NK cells", "setting": "NK cells", "value": "very low association"}, {"measurement": "hydrophobicity by RP-HPLC", "setting": "Reverse phase HPLC", "value": "slightly hydrophobic"}, {"measurement": "cell membrane damage by HIM", "setting": "SH-SY5Y neuronal cells; with plasma proteins", "value": "damage was reduced"}, {"measurement": "cell membrane damage by HIM", "setting": "SH-SY5Y neuronal cells; without plasma proteins", "value": "significant damage including membrane deformation and blebbing"}, {"measurement": "association with monocytes", "setting": "monocytes; all concentrations (5, 10, 15 μM), all conditions", "value": "90–100%"}, {"measurement": "pro-inflammatory cytokine secretion (TNF, IL-6) of THP-1 cells", "setting": "[3]", "value": "prominent pro-inflammatory cytokine secretion"}, {"measurement": "change of association with B cells from whole blood to washed cells", "setting": "B cells; 3 concentrations (5, 10, 15 μM)", "value": "slightly decreased"}]}, {"substance": "AIAEGDSHVLKEGAY-MEIFDVQGHVFGGKIFRVVDLGSHNVA [Aβf]", "values": [{"measurement": "effect of plasma proteins on immune responses (cytokine secretion)", "setting": "[1]", "value": "overall suppressed immune responses"}, {"measurement": "association with T cells", "setting": "T cells; 5 μM, without plasma proteins (washed blood), triplicate ± SD", "value": "5.2 ± 0.1", "unit": "%"}, {"measurement": "association with T cells", "setting": "T cells; 10 μM, without plasma proteins (washed blood), triplicate ± SD", "value": "38.2 ± 3.2", "unit": "%"}, {"measurement": "association with T cells", "setting": "T cells; 15 μM, without plasma proteins (washed blood), triplicate ± SD", "value": "51.8 ± 1.5", "unit": "%"}, {"measurement": "association with T cells", "setting": "T cells; with plasma proteins (whole blood)", "value": "< 10", "unit": "%"}, {"measurement": "association with granulocytes", "setting": "granulocytes; [4]", "value": "7.0 ± 2.9", "unit": "%"}, {"measurement": "association with granulocytes", "setting": "granulocytes; [5]", "value": "11.7 ± 0.4", "unit": "%"}, {"measurement": "association with granulocytes", "setting": "granulocytes; [6]", "value": "21.6 ± 1.2", "unit": "%"}, {"measurement": "association with granulocytes", "setting": "granulocytes; [7]", "value": "38.5 ± 5.4", "unit": "%"}, {"measurement": "association with granulocytes", "setting": "granulocytes; [8]", "value": "35.7 ± 2.6", "unit": "%"}, {"measurement": "association with granulocytes", "setting": "granulocytes; [9]", "value": "51.8 ± 3.1", "unit": "%"}, {"measurement": "association with DCs", "setting": "dendritic cells (DCs); [4]", "value": "11.1 ± 3.7", "unit": "%"}, {"measurement": "association with DCs", "setting": "dendritic cells (DCs); [5]", "value": "38.2 ± 3.3", "unit": "%"}, {"measurement": "association with DCs", "setting": "dendritic cells (DCs); [6]", "value": "35 ± 0.7", "unit": "%"}, {"measurement": "association with DCs", "setting": "dendritic cells (DCs); [7]", "value": "69.2 ± 3.1", "unit": "%"}, {"measurement": "association with DCs", "setting": "dendritic cells (DCs); [8]", "value": "56.5 ± 13", "unit": "%"}, {"measurement": "association with DCs", "setting": "dendritic cells (DCs); [9]", "value": "71.2 ± 6.4", "unit": "%"}, {"measurement": "cytotoxicity (PI-positive cells)", "setting": "[2]; with plasma proteins", "value": "not affected by plasma proteins"}, {"measurement": "cytotoxicity (PI-positive cells)", "setting": "[2]; without plasma proteins", "value": 13, "unit": "%"}, {"measurement": "association with NK cells", "setting": "NK cells", "value": "no association"}, {"measurement": "hydrophobicity by RP-HPLC", "setting": "Reverse phase HPLC", "value": "varying hydrophobicity"}, {"measurement": "cell membrane damage by HIM", "setting": "SH-SY5Y neuronal cells; with plasma proteins", "value": "no damage was evident"}, {"measurement": "cell membrane damage by HIM", "setting": "SH-SY5Y neuronal cells; without plasma proteins", "value": "no damage was evident"}, {"measurement": "association with monocytes", "setting": "monocytes; high concentrations", "value": "60–80%"}, {"measurement": "association with monocytes", "setting": "monocytes; low concentrations", "value": "20–40%"}, {"measurement": "association with B cells", "setting": "B cells; 10 μM, whole blood as the sentence is printed, triplicate ± SD", "value": "36.6 ± 6.0", "unit": "%"}, {"measurement": "association with B cells", "setting": "B cells; 15 μM, whole blood as the sentence is printed, triplicate ± SD", "value": "57.1 ± 0.9", "unit": "%"}, {"measurement": "association with B cells", "setting": "B cells; 3 concentrations (5, 10, 15 μM), washed cells as the sentence is printed", "value": "below 5%"}]}, {"substance": "AIAEGDSHVLKEGAY-MEIFDVQGHVFGGKIFRVVDLGSHNVA [Aβm, reference compound]", "values": [{"measurement": "time to saturation phase of ThT fibrillization kinetics", "setting": "Thioflavin T", "value": "~ 60 h"}]}]}
